# Screens: PubChem BioAssay, several laboratories
# DDE Tn7 FP inh: inhibitors of Tn7 peptide binding to fibrin DD(E), primary screen, biochemical, fluorescence polarization, human fibrin, Tn7 probe; Fibrinogen beta chain (Homo sapiens), P02675; FP displacement of FITC-Tn7 peptide from fibrin DD(E); 0% = median of compound wells per plate; inhibition, % at 8.3 µM; 0.13% of 370,000 active; AID 720508, 2013;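 active = inhibition above the mean of compounds falling within the control limits plus 3 SD of them, cut at about 14% in these data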;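 note: 0% = plate median of compound wells and 100% = 10 µM Aha-Tn7 peptide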
# Target sequence (P02675 whole entry, looked up): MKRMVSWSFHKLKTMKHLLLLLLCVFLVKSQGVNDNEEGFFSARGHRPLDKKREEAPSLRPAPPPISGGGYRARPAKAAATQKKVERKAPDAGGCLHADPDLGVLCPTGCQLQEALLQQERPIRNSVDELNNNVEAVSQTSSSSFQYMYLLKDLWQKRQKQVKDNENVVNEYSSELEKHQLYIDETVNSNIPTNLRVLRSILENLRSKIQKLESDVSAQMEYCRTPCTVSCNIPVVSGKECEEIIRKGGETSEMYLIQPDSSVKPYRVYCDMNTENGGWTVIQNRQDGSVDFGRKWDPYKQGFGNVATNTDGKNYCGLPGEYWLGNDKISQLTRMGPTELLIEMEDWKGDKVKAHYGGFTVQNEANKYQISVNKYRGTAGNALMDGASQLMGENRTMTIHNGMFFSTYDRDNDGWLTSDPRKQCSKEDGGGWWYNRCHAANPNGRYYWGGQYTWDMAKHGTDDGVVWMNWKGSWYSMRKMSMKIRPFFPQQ
#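 Also added: labelled Tn7 tracer, 0.1 µM; Assay system: human fibrin DD(E) protein; Amount: 2 µM fibrin DD(E); Schedule: 10 min compound pre-incubation, 3 h probe incubation at room temperature; Repeats: one replicate per compound; Read-out basis: percent inhibition; Measured by: fluorescence polarization of the labelled Tn7 tracer.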
# CendR NRP1 mod: modulators of CendR peptide binding to NRP-1, primary screen, biochemical, fluorescence polarization, uHTS; FAM-RPARPAR peptide binding to NRP-1; inhibition, % at 25 µM; 0.85% of 360,000 active; AID 602438, 2012;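 active = inhibition or corrected inhibition above about 18%, plus a signal ratio from 0.5 to 1.5, limit read from the data, passing the limit was not always enough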
# CRFR2-BP ag: agonists of CRF-BP/CRF-R2 complex, primary screen, cell-based, HEK293, calcium dye fluorescence, uHTS | CRF-binding protein / CRF receptor 2 complex (human) | calcium dye fluorescence (FLIPR); percent of saturating CRF peptide response | activation, % at 13.2 µM | 0.46% of 350,000 active | AID 588473, 2011;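 active = activation of at least 50%, plus an integration ratio under a set limit after plate pattern correction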;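 note: plate controls were neutral control wells without compound for no effect and CRF at EC100 for full effect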
# proKLK7 act: proKLK7 zymogen activators, primary screen, biochemical, fluorescence intensity. Kallikrein-7 (Homo sapiens), P49862. purified proKLK7, EDANS-DABCYL substrate fluorescence; 100% is mature enzyme control, 0% vehicle. activation, % at 7 µM. 0.9% of 370,000 active. AID 652039, 2013;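 active = activation above the mean of all tested compounds plus 3 SD, computed per campaign excluding outliers beyond control limits, cut at about 13% in these data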
# CRFR2-BP antag: antagonists of CRF-BP/CRF-R2 complex, primary screen, cell-based, HEK293, calcium dye fluorescence, uHTS; CRF-induced calcium fluorescence; inhibition, % at 11.8 µM; 0.59% of 350,000 active;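 active = inhibition of the ligand-induced calcium signal above about 50% at the single tested concentration, limit read from the data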
# DDE Tn6 FP inh: inhibitors of Tn6 peptide binding to fibrin DD(E), primary screen, biochemical, fluorescence polarization, human fibrin, Tn6 probe; Fibrin DD(E) TRITC-Tn6 fluorescence polarization displacement; 0.21% of 370,000 active; inhibition, % at 8.3 µM; AID 720509, 2013;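 active = inhibition above a per-campaign cutoff: mean of compounds within control limits plus 3 SD, cut at about 15% in these data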;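 note: 0% = median of all compound wells on the plate and 100% = blocking peptide control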
# The depositor's hits bear a star; · = not tested or not shown. Most compounds without a hit are left out; they make up all but 2.9% or so of the library.
SMILES,DDE Tn7 FP inh,CendR NRP1 mod,CRFR2-BP ag,proKLK7 act,CRFR2-BP antag,DDE Tn6 FP inh
O=C(N1CCc2ccccc2C1)n1cc(C(O)(c2ccccc2)c2ccccc2)nn1,5,·,·,·,·,-3
Nc1ccc(/C=C/C(=O)c2ccco2)cc1,-4,-201,81*,0,-72,-1
CC(C)C(Sc1nc(-c2ccccc2)cc(-c2ccccc2)c1C#N)C(=O)O (stereo not drawn),-2,-32,0,0,68*,4
Cc1ncn(C23CC4CC(CC(C4)C2)C3)n1,-1,-6,7,0,58*,-1
COc1ccc2c(c1)CN1C(=O)N(Cc3ccc(F)cc3)S(=O)(=O)CC21 (stereo not drawn),-2,·,·,1,·,3
COc1ccc(S(=O)(=O)NNC(=O)c2csc(-n3nc(C)cc3C(F)(F)F)n2)cc1,3,-10,-4,0,61*,-3
CCOC(=O)c1cccc(-c2cc(C(C)=O)c3n(c2=O)CCC3)c1,5,·,·,-1,·,0
Cc1ccc(Oc2nnc(-c3ccc(C)cc3)c3ccccc23)cc1,-5,29*,0,-1,-16,-1
CCN(CC)C(=O)COc1ccc2oc(C)c(C(=O)OC)c2c1,4,4,-2,1,8,1
COc1ccc2c(c1)CCCN2C(=O)C1CCCN(S(=O)(=O)c2ccc(Br)s2)C1 (stereo not drawn),6,·,·,0,·,-4
c1ccc(-c2noc(CN3CCN(c4cnccn4)CC3)n2)cc1,4,-3,0,0,74*,7
COc1ccc(-c2cc3nc(C4CCN(C(=O)OC(C)(C)C)CC4)c(C(=O)O)cn3n2)cc1,-4,-6,-3,-3,52*,1
CCOc1ccccc1N(CC(=O)N1CCOCC1)S(=O)(=O)c1ccccc1,0,10,291*,0,-127,1
c1ccc(-c2csc(=Nc3cccnc3)n2CC2CCCO2)cc1 (stereo not drawn),-5,-32,-3,0,42,-5
Cc1cccc(NC(=S)NC(=O)Cc2ccccc2)c1C,8,-8,71*,0,-27,7
O=C(Cn1[nH]c(=O)c2ccccc2c1=O)OCC(=O)c1ccc(F)cc1,5,-1,-4,0,13,0
Cc1cc(C)cc(N(CCC(=O)O)S(=O)(=O)c2ccc3ccccc3c2)c1,-3,42*,-1,0,15,0
Cc1cc(N2CCNC[C@@H]2C)ccc1N1CCN(Cc2ccccc2)[C@H](C)C1,1,·,·,0,·,2
Nc1c(-c2ccc(F)cc2)nc2ncccn12,-1,8,·,8,·,2
Cc1cccc(CSC(Nc2ccc(F)cc2)=C(C#N)C#N)c1,-2,-9,73*,0,67*,-5
O=C(NCc1ccccn1)C1CCN(C2CCN(Cc3cccc(F)c3)CC2)CC1,-6,23*,-1,-1,-8,-3
CC1=C(C(=O)OCc2ccccc2)C(c2ccc([N+](=O)[O-])cc2)NC(=O)N1CCCCCC(=O)O (stereo not drawn),-3,2,0,0,4,2
CS(=O)(=O)N(CC(=O)N1CCN(c2cccc(Cl)c2)CC1)C1CCCCC1,5,19*,-1,0,8,5
Cc1cc2cc(CNC(=O)NC3CCCCC3)ccc2n1C,-4,2,0,0,4,-1
O=C(NCCc1cccnc1)C1CCC(=O)N(Cc2ccc(Cl)cc2)C1 (stereo not drawn),-7,0,1,0,104*,1
SMILES,DDE Tn7 FP inh,CendR NRP1 mod,CRFR2-BP ag,proKLK7 act,CRFR2-BP antag,DDE Tn6 FP inh
CCOCCCn1c(=NC(C)=O)c(C(=O)OCC)cc2c(=O)n3ccccc3nc21,4,3,0,2,20,-2
COc1c(O)cccc1[C@H](O)C1CCN(CCc2ccc(F)cc2)CC1,2,43*,5,0,3,-2
O=C(CCCCCN1C(=O)c2ccccc2C1=O)NC1CCCC1,5,24*,2,0,-1,-1
C#CCN1CC(N(C)CCOC(=O)c2ccc(OC)c(OC)c2)CS1(=O)=O (stereo not drawn),4,·,·,1,·,-2
O=C(NCCc1cccc(C(F)(F)F)c1)C1CCC(=O)N(CCc2cccc(F)c2)C1 (stereo not drawn),-6,9,-2,-1,38,2
O=C1CCC2(CCC(c3ccccc3)CC2)N1CC[C@@H](O)c1ccccc1 (stereo partly drawn),3,·,·,·,·,-6
CC(C)(C)OC(=O)NCC(=O)Oc1cc2oc(=O)cc(-c3ccccc3)c2cc1Cl,-2,-3,3,16*,32,-2
c1ccc(SCc2cn(C[C@H]3CC[C@@H]([C@@H]4CC[C@H](Cn5cc(CSc6ccccc6)nn5)O4)O3)nn2)cc1,-7,24*,0,0,-3,3
COc1ccc(Cn2cc(CN3[C@@H](Cc4ccccc4)COc4cc(Br)ccc4S3(=O)=O)nn2)cc1,-2,·,·,0,·,-4
Cc1cc[n+](-c2[nH]c(=O)sc2/C=N/NC([S-])=Nc2ccccc2)cc1C,13,35*,14,0,4,0
CCOc1ccc(S(=O)(=O)NC2=NCCCCC2)cc1,-11,18*,-2,0,8,7
COc1ccc(C(=O)NCC2CCN(C(=O)C(=O)c3cc4ccccc4o3)CC2)cc1,-1,·,·,0,·,2
COc1ccccc1N1CCN(C(=O)COc2cccc3ccccc23)CC1,4,31*,-1,0,6,8
COc1ccccc1NS(=O)(=O)c1ccc(C)c(C(=O)Nc2ccc(S(=O)(=O)Nc3onc(C)c3C)cc2)c1,4,33*,0,0,1,1
CCCCCCC(=O)NC1CCCCN(Cc2ccc(C)cc2)C1=O (stereo not drawn),0,·,·,0,·,5
COc1ccc(C2=CC(=O)CCC2)cc1,-4,40*,-3,0,-3,-3
Cc1ccc(NC(=O)C2CCN(c3nnc(-n4cccc4)s3)CC2)cc1C,4,·,·,1,·,2
O=C(Nc1ccc(F)cc1)OCc1cn(Cc2ccc(F)cc2F)nn1,5,·,·,0,·,6
